From ChEMBL document CHEMBL1144138, “Cytotoxic terpenoids from the Formosan soft coral Nephthea brassica” (1999)
Converted amounts (≈) assume the structure as drawn.

What was measured:
Format in all cases: functional
A549 = assay: Cytotoxicity against human A549 cells after 6 days by MTT assay; conditions: A549, 144 h, read-out: ED50 (the source's name)
How it was run: (§1)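 Cells were adapted to RPMI 1640 with 10% FCS and 1 mM […], then grown at 37 °C in 5% CO2. Seeding per well was 750 for A549, 750 for HT-29, 2000 for KB and 1500 for P-388. Three to eight concentrations spanning an 8- to 128-fold range were tested. After exposure, 1 mg/mL MTT was added for 4 h at 37 °C, formazan was dissolved in DMSO, and A540 was read. ED50 is the concentration giving 50% absorbance reduction versus untreated cells.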

KB = assay: Cytotoxicity against human KB cells after 3 days by MTT assay; conditions: 72 h, read-out: ED50 (the source's name); how it was run: as §1
HT-29 = assay: Cytotoxicity against human HT-29 cells after 6 days by MTT assay; conditions: HT-29, 144 h, read-out: ED50 (the source's name); how it was run: as §1
P388 = assay: Cytotoxicity against mouse P388 cells after 3 days by MTT assay; conditions: P388, 72 h, read-out: ED50 (the source's name); how it was run: as §1

| SMILES | EC50 (A549) [µg/mL] | EC50 (KB) [µg/mL] | EC50 (HT-29) [µg/mL] | EC50 (P388) [µg/mL] |
| --- | --- | --- | --- | --- |
| C/C1=C\CC/C(C)=C/[C@H](O)C(C(C)(C)O)CC/C(C)=C/CC1 (stereo partly specified) | 0.71 (≈ 2.32 µM) | 0.23 (≈ 0.75 µM) | 1.02 (≈ 3.33 µM) | 1.8 (≈ 5.87 µM) |
| C/C1=C\CCC2=C[C@H](OC2=O)C(C(C)(C)O)CC/C(C)=C/CC1 (stereo partly specified) [BRASSICOLIDE] | > 50 | 2.4 (≈ 7.54 µM) | 5.81 (≈ 18.2 µM) | 2.44 (≈ 7.66 µM) |
| CC(=O)OC(C)(C)C1CC/C(C)=C/CC/C(C)=C/CCC2=C[C@@H]1OC2=O (stereo partly specified) [BRASSICOLIDE ACETATE] | 3.03 | 0.72 | 0.81 | 1.2 |
| C=C[C@]1(C)CC[C@H](C(=C)C)C[C@@H]1C(=C)C | > 50 | > 50 | > 50 | 0.92 (≈ 4.5 µM) |
| C/C1=C\CC/C(C)=C/CC(C(C)(C)O)CC/C(C)=C/CC1 (stereo unspecified) [NEPHTHENOL] | 2.72 (≈ 9.36 µM) | 1.81 (≈ 6.23 µM) | 3.01 (≈ 10.4 µM) | 0.42 (≈ 1.45 µM) |
| C=C(C)[C@@H]1CC/C(C)=C/CC/C(C)=C/CC[C@]2(C)O[C@H]2C1 [EPOXYCEMBRENE A] | 3.61 (≈ 12.5 µM) | 3.41 (≈ 11.8 µM) | 2.72 (≈ 9.43 µM) | 0.4 (≈ 1.39 µM) |
| C=C(C)C1CC[C@@]2(C)CCC[C@@](C)(OC(C)=O)[C@@H]2C1 (stereo partly specified) | 0.12 (≈ 0.454 µM) | > 50 | > 50 | 2.44 (≈ 9.23 µM) |
| C=C(C)C1CC[C@@]2(C)CCC[C@@](C)(O)[C@@H]2C1 (stereo partly specified) | > 50 | > 50 | > 50 | 3.86 (≈ 17.4 µM) |
| C=C(C)[C@H]1C/C=C(\C)CC/C=C(\C)CC/C=C(\C)CC1 [CEMBRENE_A] | 1.11 (≈ 4.07 µM) | 3.73 (≈ 13.7 µM) | 3.42 (≈ 12.6 µM) | 1.1 (≈ 4.04 µM) |
